Data reported in ChEMBL document CHEMBL1123285, “Substituted 1-benzylimidazole-2-thiols as potent and orally active inhibitors of dopamine beta-hydroxylase” (J Med Chem, 1986).

Assays:
Rattus norvegicus [1] = assay: In vivo evaluation ot the compound in spontaneously hypertensive rats for the mean arterial blood pressure; assay type: functional
Method in brief: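 Conscious SHR anesthetized with Brevital Na (10 mg/kg, iv) and femoral artery cannulated to a pressure transducer. After 1-h recovery, baseline MAP taken every 15 min for 1 h. Dosed 50 mg/kg ip unless noted, then MAP recorded every 15–30 min for 4 h. Value at 150 min postdose, mean ± SEM.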

[2] = target: T1, Dopamine beta-hydroxylase (Bos taurus, UniProt P15101); assay: Binding affinity towards Dopamine beta hydroxylase using tyramine substrate at pH 4.5 in the absence of fumarate
T1 sequence (P15101 whole entry): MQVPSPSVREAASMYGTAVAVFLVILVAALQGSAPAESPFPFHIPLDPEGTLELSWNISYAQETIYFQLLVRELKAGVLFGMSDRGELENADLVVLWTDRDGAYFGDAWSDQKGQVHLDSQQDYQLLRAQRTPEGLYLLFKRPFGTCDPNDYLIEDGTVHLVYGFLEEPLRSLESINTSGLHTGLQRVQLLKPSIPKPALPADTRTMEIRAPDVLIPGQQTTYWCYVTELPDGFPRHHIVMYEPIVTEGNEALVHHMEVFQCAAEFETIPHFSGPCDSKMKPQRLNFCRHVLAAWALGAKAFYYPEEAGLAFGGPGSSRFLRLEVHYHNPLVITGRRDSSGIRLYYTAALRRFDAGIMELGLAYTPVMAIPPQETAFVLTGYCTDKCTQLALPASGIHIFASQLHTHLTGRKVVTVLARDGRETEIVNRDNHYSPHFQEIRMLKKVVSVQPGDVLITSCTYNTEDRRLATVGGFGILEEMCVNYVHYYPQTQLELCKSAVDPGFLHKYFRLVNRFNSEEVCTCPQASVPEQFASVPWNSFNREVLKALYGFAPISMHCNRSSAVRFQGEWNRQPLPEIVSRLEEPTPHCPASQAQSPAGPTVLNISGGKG
Method in brief: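 Homogeneous bovine DBH (sp act. 30–42 U/mg at pH 5.0), tyramine as substrate, pH 4.5, no fumarate. Conditions: 50 mM sodium acetate, ionic strength 0.2, 200 μg/mL bovine catalase, 10 μM Cu²⁺, 10 mM ascorbic acid, 37 °C. Km apparent for tyramine 3.0 mM. Ki fitted with Cleland programs; mean ± SEM.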

Rattus norvegicus [3] = assay: DBH inhibitory activity was measured as NE levels in mesenteric artery at dose of 100 mg/kg, po; assay type: functional, organism-based; set-up: dose 100 mg/kg
Method in brief: (§1)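 SHR (N = 5) dosed orally twice, about 18 h apart, with vehicle (5% PEG 400 in 1% methocel) or drug at the stated dose. Killed 2 h after the second dose. Mesenteric artery homogenized. Catecholamines measured by COMT methylation with [methyl-3H]-S-adenosylmethionine, chromatographic separation of methylated amines and scintillation counting. Mean ± SEM.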

Rattus norvegicus [4] = assay: DBH inhibitory activity was measured as NE levels in mesenteric artery at dose of 25 mg/kg, po; assay type: functional, organism-based; set-up: dose 25 mg/kg; method in brief: as §1
Rattus norvegicus [5] = assay: DBH inhibitory activity was measured as NE levels in mesenteric artery at dose of 50 mg/kg, po; assay type: functional, organism-based; set-up: dose 50 mg/kg; method in brief: as §1
Rattus norvegicus [6] = assay: DBH inhibitory activity was measured as dopamine levels in mesenteric artery at dose of 100 mg/kg, po; assay type: functional, organism-based; set-up: dose 100 mg/kg; method in brief: as §1
Rattus norvegicus [7] = assay: DBH inhibitory activity was measured as dopamine levels in mesenteric artery at dose of 25 mg/kg, po; assay type: functional, organism-based; set-up: dose 25 mg/kg; method in brief: as §1
Rattus norvegicus [8] = assay: DBH inhibitory activity was measured as dopamine levels in mesenteric artery at dose of 25 mg/kg, po.; assay type: functional, organism-based; set-up: dose 25 mg/kg; method in brief: as §1
[9] = In vivo evaluation ot the compound in spontaneously hypertensive rats for the catecholamine levels by taking the ratio of copamine to norepinephrine; assay type: functional
Method in brief: (§2)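 Spontaneously hypertensive rats (N = 5) got two oral doses about 18 h apart, either vehicle (5% PEG 400 in 1% methocel) or drug in vehicle, and were killed 2 h after the second dose. The mesenteric artery was homogenized. Dopamine and NE were measured by catechol O-methyltransferase methylation with [methyl-3H]-S-adenosylmethionine, then chromatographic separation and scintillation counting. Values are mean ± SEM.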

[10] = Ratio of dopamine to that of NE levels in mesenteric artery measured at 100 mg/kg po; assay type: functional; method in brief: as §2
[11] = Ratio of dopamine to that of NE levels in mesenteric artery measured at 25 mg/kg po; assay type: functional; method in brief: as §2
[12] = Ratio of dopamine to that of NE levels in mesenteric artery measured at 50 mg/kg po; assay type: functional
[13] = In vivo evaluation ot the compound in spontaneously hypertensive rats for the catecholamine levels by taking the ratio of dopamine to norepinephrine; assay type: functional; method in brief: as §1

Oc1ccc(Cn2cc[nH]c2=S)cc1
MAP (Rattus norvegicus [1]): 137 mmHg

Fc1cc(F)cc(Cn2cc[nH]c2=S)c1
Ki [2]: 41 nM | Level (Rattus norvegicus [3]): 3.05 µg of tissue | Level (Rattus norvegicus [4]): 4.94 µg of tissue | Level (Rattus norvegicus [5]): 4 µg of tissue | Level (Rattus norvegicus [6]): 1.06 µg of tissue | Level (Rattus norvegicus [7]): 0.3 µg of tissue | Level (Rattus norvegicus [8]): 0.765 µg of tissue | MAP (Rattus norvegicus [1]): 105 mmHg | Ratio [9]: 0.208 | Ratio [10]: 0.378 | Ratio [11]: 0.155 | Ratio [12]: 0.204

Oc1c(F)cc(Cn2cc[nH]c2=S)cc1F
Ki [2]: 5.7 nM | MAP (Rattus norvegicus [1]): 137 mmHg | Ratio [13]: 0.082

CCCCc1ccc(C(=O)O)nc1 [FUSARIC ACID]
Ki [2]: 149 nM | Ratio [12]: 0.109
